Published values of several laboratories.
Protocols differ between the studies behind these lines.
Target: Serine/threonine-protein kinase Sgk1 (SGK1, Homo sapiens, UniProt O00141)
Residues used in one study (O00141 1-431): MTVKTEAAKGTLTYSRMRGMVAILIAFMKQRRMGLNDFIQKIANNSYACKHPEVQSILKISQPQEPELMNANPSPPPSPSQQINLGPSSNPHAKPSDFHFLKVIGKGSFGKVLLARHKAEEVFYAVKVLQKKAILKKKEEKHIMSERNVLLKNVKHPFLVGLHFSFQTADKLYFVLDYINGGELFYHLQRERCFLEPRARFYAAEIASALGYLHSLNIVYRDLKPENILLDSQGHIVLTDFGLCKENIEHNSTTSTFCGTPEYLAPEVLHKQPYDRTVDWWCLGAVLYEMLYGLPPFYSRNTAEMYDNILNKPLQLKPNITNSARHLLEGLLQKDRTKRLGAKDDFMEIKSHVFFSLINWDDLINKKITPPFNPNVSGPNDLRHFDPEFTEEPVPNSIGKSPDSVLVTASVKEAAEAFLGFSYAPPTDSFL

Nc1ncc(-c2nc(N3CCOCC3)nc(N3CCOCC3)n2)c(C(F)F)n1
remaining binding (binding, competition with immobilised ligand; 10 µM): 77%

Cn1cncc1[C@@](O)(COc1ccc(C#N)cc1-c1ccc(OC(F)(F)F)cc1)c1ccc(C#N)cc1
remaining binding (cell-free assay, competition with immobilised ligand; 1 µM): 100%

CC(C)(C)c1cc(C=C(C#N)C#N)cc(Br)c1O
remaining activity (enzyme activity, inhibitor; 0.5 µM): 95.3%

C#Cc1n[nH]c2c(-c3cn(C(C)c4ccccn4)c(=O)[nH]c3=O)cc(F)cc12 (stereo not drawn)
inhibition (enzyme activity, inhibitor; 1 µM): 0%

O=c1[nH]c2ccccc2n1C1CCN(Cc2ccc(-c3[nH]c4cc5ncnc5cc4nc3-c3ccccc3)cc2)CC1
remaining signal (cell-free assay; 0.5 µM): 102%

Cn1cc(-c2cccc(N3CCc4c(sc5c4CC(C)(C)C5)C3=O)c2CO)cc(Nc2ccncn2)c1=O
inhibition (enzyme activity, inhibitor; 1 µM): -11%

N#CC1(c2ccccn2)CCN(Cc2cc(C(=O)O)c(=O)n3ccccc23)CC1
remaining binding (cell-free assay, competition with immobilised ligand; 1 µM): 87%

Cn1cc(-c2cc(F)cc(N3CCn4c(cc5c4CCCC5)C3=O)c2CO)cc(Nc2ccc(N3CCN(C4COC4)CC3)cn2)c1=O
inhibition (enzyme activity, inhibitor; 0.1 µM): 13%

COc1ncccc1-c1cnn2ccc(N3CCN(C(=O)OC(C)C)CC3)nc12
remaining binding (binding, competition with immobilised ligand; 1 µM): 100%
